# The list is not random: actives were taken first. Their share in the collection is about 3%.
# TAAR1 agonist: human TAAR1 agonists, primary screen, Fluo-8 calcium fluorescence, CHO RD-HGA16 cells | vehicle wells 0%, saturating PEA agonist 100% | activation, % at 3 µM | 0.99% of 360,000 active | AID 624467, 2012;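 active = activation above the mean activation of all test compounds in the run plus 3 SD, cut at about 38% in these data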
#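 System: CHO-derived RD-HGA16 cells with stable Gα16 and human TAAR1. Times: 17-24 h plating, Fluo-8 75 min 37 °C, 30 min RT. Measured by: calcium-sensitive Fluo-8 signal, excitation 470-495, emission 515-575 nm. Read-out basis: % activation relative to PEA EC100 response. Control set: DMSO and PEA EC100. Repeats: no replicates (n 1).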
# M4 antag: human M4 muscarinic receptor antagonists, primary screen, CHO cells, Fluo-8 calcium fluorescence | inhibition, % at 3 µM | CHO-hM4 cells, ACh EC80 | Muscarinic acetylcholine receptor M4 (Homo sapiens), P08173 | AID 624125, 2012 | 0.73% of 360,000 active;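 active = inhibition above its plate's cutoff, the mean inhibition of sample wells plus 3 SD, cut at about 27% in these data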;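 note: 0% = acetylcholine EC80 with DMSO and 100% = DMSO without agonist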
# Target sequence (P08173 whole entry, looked up): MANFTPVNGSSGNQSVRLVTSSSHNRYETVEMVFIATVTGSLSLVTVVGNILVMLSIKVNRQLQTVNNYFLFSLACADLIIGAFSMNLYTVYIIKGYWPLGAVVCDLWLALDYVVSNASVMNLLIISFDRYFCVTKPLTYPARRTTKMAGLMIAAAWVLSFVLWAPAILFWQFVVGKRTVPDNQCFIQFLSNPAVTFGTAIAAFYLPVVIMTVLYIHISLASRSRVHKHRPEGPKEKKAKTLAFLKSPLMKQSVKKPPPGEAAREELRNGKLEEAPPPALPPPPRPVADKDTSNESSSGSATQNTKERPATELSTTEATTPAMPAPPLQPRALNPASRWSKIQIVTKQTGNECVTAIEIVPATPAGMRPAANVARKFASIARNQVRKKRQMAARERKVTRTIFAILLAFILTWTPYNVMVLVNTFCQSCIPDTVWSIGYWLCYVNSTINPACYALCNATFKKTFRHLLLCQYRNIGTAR
# M4 PAM: human M4 muscarinic receptor positive allosteric modulators, primary screen, CHO-K1 cells, Fluo-8 calcium fluorescence; 0.4% of 360,000 active; Muscarinic acetylcholine receptor M4 (Homo sapiens), P08173; CHO-K1 hM4/Gqi5, ACh EC20; 0% = ACh EC20, 100% = maximal ACh; activation, % at 3 µM;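 active = activation above its plate's cutoff, the mean activation of sample wells plus 3 SD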
# TAAR1 antag: human TAAR1 antagonists, primary screen, Fluo-8 calcium fluorescence, CHO RD-HGA16 cells; Trace amine-associated receptor 1 (Homo sapiens), Q96RJ0; antagonist; inhibition, % at 3 µM; 1.5% of 360,000 active;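 active = inhibition above a per-plate cutoff, the mean inhibition of test compounds on that plate plus 3 SD, cut at about 49% in these data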;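 note: 0% = DMSO plus EC80 beta-PEA response and 100% = DMSO alone without agonist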
#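 Material: RD-HGA16 CHO cells with stable hTAAR1 and Gα16; Dosing: single nominal final test compound concentration of 3 µM; Schedule: seeding 17-24 h prior, 75-min 37 °C, 30-min RT dye loading; Detection: kinetic Fluo-8 calcium fluorescence measurement; Measure: % inhibition from peak post-agonist over basal fluorescence ratio; Benchmarks: vehicle and agonist controls.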
# M4 ag: human M4 muscarinic receptor agonists, primary screen, CHO-K1 cells, Fluo-8 calcium fluorescence | Muscarinic acetylcholine receptor M4 (Homo sapiens), P08173 | CHO-K1 hM4/Gqi5; vehicle 0%, full acetylcholine response 100% | activation, % at 3 µM | 0.14% of 360,000 active | AID 624127, 2012;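 active = activation above the run mean over all test wells plus 3 SD, cut at about 32% in these data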;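 note: peak over basal fluorescence ratio per well then scaled between controls; 0% = DMSO wells and 100% = acetylcholine at EC100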
# * marks the source's active call; other numbers are inactive results; nt = no result shown.
SMILES,TAAR1 agonist,M4 antag,M4 PAM,TAAR1 antag,M4 ag
COc1ccccc1NC(=O)CCCc1nc(-c2ccc(OC)c(OC)c2)no1,0,7,-8,-15,3
COc1ccc2cc(C(=O)C3CCCN(Cc4cnc(N5CCOCC5)s4)C3)ccc2c1 (configuration not stated),40*,-12,-3,7,9
Oc1ccc(Nc2nc(-c3ccccc3)nc3ccccc23)cc1,nt,5,-2,nt,7
CCCCN(C)C(=O)c1ccc(CS(=O)(=O)c2ccccc2C)o1,11,-13,18*,-25,3
NC(Cc1ccc(C(F)(F)F)cc1)c1csc(NC(=O)NCCc2ccccc2)n1 (configuration not stated),32,41*,-8,-3,39*
COc1ccc(OCC(=O)NNc2c3ccccc3nc3ccccc23)cc1,16,5,-18,59*,16
CC(=O)O[C@H]1[C@@H](O)[C@H](O)[C@H](Oc2c(O)c(C)c3c4c2[C@@H](C)CC[C@@H]4[C@@H](C)C[C@@H]3C=C(C)C)O[C@H]1C,0,-17,12,-2,1
CC(=O)Nc1ccc(S(=O)(=O)N(Cc2cccnc2)Cc2cc3ccccc3[nH]c2=O)cc1,12,21,-6,61*,17
C=CC[C@]1(c2ccccc2)C(=O)N2C[C@H]3CON(C)[C@H]3C[C@H]2c2ccccc21,1,nt,nt,-10,nt
CCOC(=O)c1sc(NC(=O)CCN2C(=O)C3CCCCC3C2=O)cc1C (configuration not stated),6,9,-7,49*,15
O=C(Nc1cccnc1)Nc1ccc(F)c(Cl)c1,51*,18,-4,6,27
Cc1cc(C)cc(Cn2c3ccc(NC(=O)NCCc4cccs4)cc3c(=O)n2C)c1,42*,-2,-11,59*,11
COc1ccc(-c2csc(N(CCCN3CCOCC3)C(=O)c3ccco3)n2)cc1,14,36*,-10,38,16
Cc1nc2ccccc2n1CC(O)COc1ccccc1Cl (configuration not stated),10,30*,-25,15,11
CCOC(=O)Cc1csc(NC(=S)NC(=O)c2ccc(Cl)cc2)n1,38*,0,8,35,0
O=C(CNC(=O)c1cc(-c2ccccc2)nn1-c1ccccc1)Nc1ccccc1Br,5,-29,14,14,0
COC(=O)c1cc2c(c3c4cc(OC)ccc4n(C(=O)c4ccccc4)c13)C(=O)N(C1CCCCC1)C2,1,nt,nt,22,nt
Cc1n[nH]c(=O)nc1NCCc1ccccc1,40*,15,-1,0,1
Cc1ccc(C)c(-c2nnc(OCC(=O)Nc3cc(C)on3)c3ccccc23)c1,24,-1,16*,-23,0
O=C(/C=C/c1c(Cl)cccc1Cl)NCCc1ccccc1,38*,4,3,44,-2
O=S(=O)(c1ccccc1F)N1CCc2ccccc2C1,3,-2,-8,-14,-1
C(C#CCCCCCCCCC[n+]1ccccc1)#CCCCCCCCCC[n+]1ccccc1,nt,92*,-10,nt,0
COc1ccc(C2CC(=O)C(c3ccc([N+](=O)[O-])cc3)=CN2Cc2ccccc2)cc1 (configuration not stated),6,nt,nt,13,nt
CN(C)CCNC(=O)c1cccc(S(=O)(=O)Nc2ccc(F)cc2)c1,3,15,11,-13,1
S=C(NCc1ccc(Cl)cc1)NC1CCN(Cc2ccccc2)CC1,51*,27*,-20,7,45*
SMILES,TAAR1 agonist,M4 antag,M4 PAM,TAAR1 antag,M4 ag
O=C(NCc1nnc(SCC(=O)N2CCCc3ccccc32)n1-c1ccccc1)c1cccc2ccccc12,10,0,-5,50*,8
CC(=O)c1ccc(NC(=S)Nc2ccc(Br)c(Cl)c2)cc1,21,2,-7,6,4
C=CCn1c(C)cc(C(=O)CSc2nc3ccccc3[nH]2)c1C,17,29*,-15,60*,29
COc1ccccc1C(=O)N1CCN(C(=O)[C@H]2O[C@@H](n3ccc(=O)[nH]c3=O)[C@H](O)[C@@H]2O)CC1,3,-10,21*,-24,1
CCN1C(=O)c2cccc3c(S(=O)(=O)N(C(C)=O)c4ccc(OC(C)=O)cc4)ccc1c23,21,15,-6,49*,8
C=CCNc1nc(-c2ccc(O)c(C(N)=O)c2)cs1,3,1,4,-27,1
Cc1ccc2sc(NC(=O)c3cccc(N4C(=O)CCC4=O)c3)nc2c1C,48*,-14,-1,45,6
O=C(NCc1cccc(Cl)c1)c1cc(COc2ccc3ncccc3c2)on1,19,11,-8,22,17
CC(=O)c1ccc(Nc2nc(C(N)Cc3ccc(C(F)(F)F)cc3)cs2)cc1 (configuration not stated),52*,1,-1,36,20
c1ccn2cc(C34CC5CC(CC(C5)C3)C4)nc2c1,0,60*,-27,-16,2
COc1ccc(CCNc2ncnc3c2oc2ccccc23)cc1OC,12,26,-21,61*,21
O=c1c(Cl)c(N/N=C/c2ccc(Cl)cc2)cnn1-c1ccccc1,13,0,3,-6,1
Cc1c(C(=O)N(Cc2nccn2C)C(C)C)oc2c(F)cccc12,4,-16,4,-8,1
CCCCS(=O)(=O)N1CCCc2nc(-c3ccccc3)ccc21,-1,nt,nt,-16,nt
CCCC(CCC)C(=O)Nc1ccc2c(c1)N(C(=O)CN1CCN(C)CC1)c1ccccc1CC2,3,44*,-24,8,1
COC(C[C@@H](O)[C@H](C)[C@@H](O)COCc1ccccc1)OC,4,36*,-11,0,3
OCC1SC(O)C(O)C(O)C1O (configuration not stated),1,nt,nt,-8,nt
CC(=O)NC(c1ccc(F)c(F)c1)c1nc(-c2cccs2)cs1 (configuration not stated),2,-2,5,-22,1
C=CC[C@H](CC(=O)N(CCO)Cc1ccccc1)C(=O)N[C@@H](C)COC(=O)[C@@H](CC=C)Cc1ccc(F)cc1,20,5,-12,54*,19
O=C(/C=C(\Nc1ccc(F)cc1)c1ccccc1)c1ccccc1,-1,nt,nt,19,nt
CCc1nc2c(OCCC3CCCCC3)cccn2c1N(C)C(=O)c1ccc(C)cc1,3,-5,-8,8,0
CC(C)[C@H](NC(=O)[C@@H](N)Cc1ccccc1)C(=O)N1CCC2CCN(Cc3ccccc3)CC21 (some centres not stated),-1,nt,nt,3,nt
O=C(Cc1cccnc1)N[C@@H]1CC[C@H](CCn2cc(Cc3ccccc3)nn2)O[C@@H]1CO,1,-3,3,0,1
